Bioassay records as filed in PubChem.
S100A4 MyoIIA: blocks human S100A4 binding to myosin IIA peptide; 0.14% of 360,000 active; P26447; inhibition, % at 10.7 µM; S100A4/TAMRA-MyoIIA peptide fluorescence polarization; AID 652163;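 active = mean inhibition of at least 70% across replicates, with every replicate also reaching that level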
Target sequence (P26447 whole entry, looked up): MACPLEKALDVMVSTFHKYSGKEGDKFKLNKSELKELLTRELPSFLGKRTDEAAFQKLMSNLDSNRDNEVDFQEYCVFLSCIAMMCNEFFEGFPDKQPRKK
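System – human S100A4 monomer protein, biochemical binding assay · Buffer or medium – Calcium-containing HEPES buffer, pH 7.2 · Timing – 5 min between mix addition and reading · Also added – TAMRA-labelled myosin IIA heavy-chain peptide probe, 5 nM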
DENV2 CPE: protects cells from dengue virus 2 cytopathic effect | DENV2-infected cells, cytopathic effect rescue, plate reader | CPE inhibition, % at 9.99 µM | 1.7% of 350,000 active | AID 651640; in the data active = CPE inhibition above about 20%, passing the limit was not always enough; tested in BHK-21 cells;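 also: 0% = median of neutral control wells and 100% = median of positive control wells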
E-selectin induc: E-selectin induction on HUVECs | P16581 | HUVEC E-selectin immunofluorescence imaging; normalized: neutral wells 0, TNF-alpha wells 100 | activation, % at 7.58 µM | 0.37% of 260,000 active | AID 686992;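 active = mean E-selectin-positive cell signal at least 10% of the positive control, reached in at least 60% of replicates, without over 20% cell loss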
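Test system: HUVEC | Signal: Immunofluorescence imaging | Read-out: Percent E-selectin-positive cells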
Xi reactivation: reactivates the inactive X chromosome in mouse fibroblasts; XiGFP mouse fibroblasts, % GFP-positive cells imaging, 3 d; cells co-treated with 5-aza-dC sensitizer; scaled so ellipticine positive control = 100%; activation, % at 7.58 µM; 0.055% of 360,000 active; AID 743238;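 active = mean normalized replicate activation at least 10% and every replicate at or above 10%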;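 also: 0% = median of on-plate neutral control wells and 100% = ellipticine 6 µM median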
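Assay system – SV40-immortalized XiGFP fibroblast cells, line 68-5-11 · Buffer or medium – DMEM supplemented with 5-aza-dC as sensitizing agent · Dosing – one concentration, pinned · Benchmarks – positive control ellipticine, 6 µM final · Times – 3 days compound exposure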
* hit, by the source's call; ? = inconclusive; . = no result shown; ! = not confirmed by another sample. Rows were chosen to be rich in hits. Some 2% of all compounds tested hit in one or more screens of this group.

SMILES	S100A4 MyoIIA	DENV2 CPE	E-selectin induc	Xi reactivation
CC(C)NC(=O)Nc1cccc2c1O[C@@H](CN(C)C(=O)NC(C)C)[C@@H](C)CN([C@@H](C)CO)C2=O	6.3	65.9*	-0.9	-0.1
O=C(O)C(Cc1ccc(Cl)cc1)NS(=O)(=O)c1ccc(Cl)cc1 (stereo not drawn)	-1.4	23.4*	0.0	0.0
COc1ccccc1N1CCN(S(=O)(=O)CCNC(=O)CCc2ccccc2)CC1	-3.3	119.5*	.	0.0
O=C(Cc1ccccn1)c1ccc(Cl)cc1	20.3	-12.2	-0.2	0.0
OC[C@@H]1[C@@H](c2ccccc2)C2(CN(Cc3nccs3)C2)N1CCC(F)(F)F	3.7	-0.4	-0.1	0.0
COc1ccc(C(C(=O)NC2CCCC2)N2CCc3ccccc32)cc1 (stereo not drawn)	-6.4	57.0*	0.7	-0.1
C[C@H]1CCCCO[C@H](CN(C)C(=O)CCCN(C)C)[C@@H](C)CN([C@@H](C)CO)C(=O)c2cc(NS(=O)(=O)c3cccs3)ccc2O1	8.1	23.3*	-0.1	0.2
C[C@@H]1CN([C@H](C)CO)C(=O)Cc2cc(NC(=O)Nc3ccccc3)ccc2O[C@H]1CN(C)Cc1ccc(C(F)(F)F)cc1	-4.8	-6.9	-0.1	-0.1
CCCN(C)C[C@H]1OCCCC[C@@H](C)Oc2ccc(NC(=O)Cc3ccccc3)cc2C(=O)N([C@H](C)CO)C[C@H]1C	10.8	-2.0	-0.1	0.1
COc1ccc(S(=O)(=O)Nc2cccc3c2O[C@H](CN(C)C(=O)Nc2c(C)noc2C)[C@@H](C)CN([C@@H](C)CO)C3=O)cc1	-1.9	9.5	31.8*	-0.1
C[C@@H]1CCCCO[C@@H](CN(C)C(=O)C2CCCCC2)[C@@H](C)CN([C@H](C)CO)C(=O)c2cc(NC(=O)CCCCCC(=O)Nc3ccccc3N)ccc2O1	102.9*	-0.6	0.3	-0.5
Cc1ccc(Cn2c([N+](=O)[O-])cnc2C)cc1	.	.	.	0.5
C[C@H](CO)N1C[C@H](C)[C@@H](CN(C)Cc2ccc(C(=O)Nc3ccccc3N)cc2)Oc2ccc(NC(=O)Nc3ccc(F)cc3)cc2C1=O	-2.0	3.5	15.7	0.1
CCN(C(=O)CSc1ncccn1)c1cccc2ccccc12	-4.6	7.4	-0.6	-0.1
COc1ccc(CNC(=O)C(C)N(Cc2ccco2)C(=O)c2snc(C(N)=O)c2N)cc1 (stereo not drawn)	2.9	-7.6	.	.
COc1ccc(NC(=O)Nc2ccc3c(c2)C(=O)N([C@H](C)CO)C[C@H](C)[C@H](CN(C)S(=O)(=O)c2ccc(Cl)cc2)OCCCC[C@@H](C)O3)cc1	-5.3	?	.	0.3
C[C@@H]1CCCCO[C@@H](CN(C)C(=O)CCCN(C)C)[C@H](C)CN([C@@H](C)CO)C(=O)c2cc(NS(=O)(=O)c3cccs3)ccc2O1	1.3	.	-0.2	-0.1
COc1ccc(C(CC(=O)O)N2Cc3ccccc3C2=O)cc1 (stereo not drawn)	-6.3	?	.	0.2
Cc1cc2oc3ccc(NCCCn4ccnc4)cc3c(=O)c2cc1C	.	.	0.3	?
COc1ccc(OCC(O)CN2CCN(c3ccc(OC)cc3)CC2)cc1 (stereo not drawn)	2.0	6.4	0.1	-0.1
CN(C(=O)c1cncc(Br)c1)c1c(N)n(Cc2ccccc2)c(=O)[nH]c1=O	17.2	?	-1.1	-0.4
Cc1ccccc1OCC(=O)OCC(=O)NCCNC(=O)COC(=O)COc1ccccc1C	-1.6	44.2*	1.0	0.1
O=C(NCCN1C(=O)C2C3C=CC(C3)C2C1=O)Nc1cccnc1 (stereo not drawn)	-1.9	28.8*	0.5	0.1
C[C@H](CO)N1C[C@H](C)[C@@H](CN(C)C(=O)Nc2cccc3ccccc23)Oc2ccc(NS(=O)(=O)c3ccccc3)cc2C1=O	6.7	0.0	0.6	-0.3
Cc1ccc2c(nc3s/c(=C\c4ccc(-c5ccccc5C(=O)O)o4)c(=O)n32)c1C	84.5*	-2.4	-0.1	0.5
SMILES	S100A4 MyoIIA	DENV2 CPE	E-selectin induc	Xi reactivation
C[C@H]1CN([C@@H](C)CO)C(=O)c2cccc(NS(=O)(=O)c3cccs3)c2O[C@@H]1CN(C)C(=O)Nc1cccc2ccccc12	-40.5	?	0.1	-1.1
Cc1cccc(C)c1OCC(=O)NNC(=O)CCCn1c(=O)oc2ccccc21	20.2	45.1*	-0.1	0.3
COc1ccc(-c2cnc3c(c2)C(=O)N([C@@H](C)CO)C[C@H](C)[C@@H](CN(C)Cc2ccccc2)O3)cc1	6.0	47.8*	0.3	0.1
Cc1noc(C)c1NC(=O)Nc1ccc2c(c1)C(=O)N([C@@H](C)CO)C[C@H](C)[C@@H](CN(C)Cc1ccccc1)O2	-1.5	29.1*	0.1	-0.1
CN(C)CCC1(c2ccccc2)CCN(C)C1=O (stereo not drawn)	0.2	0.9	0.5	-0.1
COc1ccc(S(=O)(=O)Nc2ccc3c(c2)CC(=O)N([C@@H](C)CO)C[C@H](C)[C@H](CN(C)C(=O)NC2CCCCC2)O3)cc1	-10.3	?	?	0.1
COC(=O)c1cc(S(=O)(=O)NCc2ccc3c(c2)OCO3)c[nH]1	0.8	-3.3	0.3	0.2
CO[C@@H]1CN(C)C(=O)c2ccc(NS(C)(=O)=O)cc2OC[C@H](C)N(Cc2cccnc2)C[C@@H]1C	2.3	26.2*	0.0	0.1
O=C(c1cccnc1)N1CC2(C1)[C@H](c1ccccc1)[C@H](CO)N2C(=O)C1CCC1	56.6	44.3*	-0.2	0.0
CCOC(=O)C1=C(C)N(CCCC(=O)O)C(=O)NC1c1ccc(OC)cc1 (stereo not drawn)	9.4	3.2	1.2	0.2
CCN(C[C@H]1N[C@H](CO)[C@H]1c1ccc(-c2ccc(F)cc2)cc1)C(=O)COC	51.4	-3.1	0.0	0.1
COC(=O)C1=C(C)N(Cc2ccco2)C(=O)N[C@@H]1c1ccccc1	-6.8	-1.1	-0.1	0.0
CC(=O)c1ccc(NC(=O)c2ccc(NC(=O)CCS(=O)(=O)c3cccs3)cc2)cc1	9.7	.	1.2	-0.1
C[C@@H]1CCCCO[C@@H](CN(C)CC2CC2)[C@@H](C)CN([C@H](C)CO)C(=O)c2cc(NC(=O)Nc3ccc(F)cc3)ccc2O1	-2.2	77.8*	-0.3	0.2
COc1ccc(N2CCN(C(CNC(=O)c3ccc4c(c3)OCO4)c3ccco3)CC2)cc1 (stereo not drawn)	-1.5	2.4	0.2	28.6*
CC=Cc1ccc2n(c1=O)C[C@@H]1[C@@H](CO)[C@H](C(=O)NCc3ccc4c(c3)OCO4)[C@H]2N1C(C)=O (mixture of isomers)	124.9*	-5.4	0.2	0.2
CN1CCN(C(=O)C2=C[C@@H](c3ccc(C(F)(F)F)cc3)C[C@@H](OCc3ccc(CO)cc3)O2)CC1	-4.0	77.8*!	-0.1	0.0
CC(=O)c1ccc(N(C(=O)CNC(=O)c2ccco2)C(C(=O)NC2CCCC2)c2ccc(C)o2)cc1 (stereo not drawn)	1.8	2.9	33.3*	0.3
COc1ccc(S(=O)(=O)N2CCN(C)CC2)cn1	-5.4	?	-0.7	0.1
C[C@@H]1CN([C@H](C)CO)S(=O)(=O)c2ccc(-c3ccncc3)cc2O[C@@H]1CN(C)C(=O)Nc1ccc(F)cc1	-6.9	2.7	1.3	-0.5
CCOc1ccc(NC(=S)N2CCC(NC(=O)c3ccccc3C)CC2)cc1	-0.7	3.4	0.0	0.3
CO[C@H]1CN(C)C(=O)c2ccc(NC(=O)c3cnccn3)cc2OC[C@@H](C)N(CC2CC2)C[C@@H]1C	-2.0	21.6*	-0.1	-0.1
O=C(/C=C/[C@H]1O[C@@H](n2ccc(=O)[nH]c2=O)[C@H](O)[C@@H]1O)NCc1cccs1	-6.5	22.5*	.	0.2
Cc1ccc(CNC(=O)C2CCN(S(=O)(=O)c3c(C)noc3/C=C/N(C)C)CC2)cc1	-8.6	-1.2	.	0.1
